Screens from PubChem.
CRFR2-BP antag – blocks CRF-induced signaling of the CRF-BP/CRF-R2 complex; inhibition, % at 11.8 µM; 350,000 compounds, 0.59% hits; AID 588475; HEK293 CRF-R2/CRF-BP, CRF-induced calcium fluorescence;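 active = inhibition of the ligand-induced calcium signal above about 50% at the single tested concentration, limit read from the data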
S100A4 inh HTS – S100A4-myosin IIA interaction inhibition | P26447 | S100A4/TAMRA-MyoIIA peptide fluorescence polarization | inhibition, % at 10.7 µM | 360,000 compounds, 0.14% hits;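 active = mean inhibition of at least 70% across replicates, with every replicate also reaching that level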
Target sequence (P26447 whole entry, looked up): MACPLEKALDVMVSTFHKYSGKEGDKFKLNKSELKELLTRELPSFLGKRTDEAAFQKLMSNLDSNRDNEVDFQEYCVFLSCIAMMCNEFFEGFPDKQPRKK
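Material: S100A4 monomer (human). Medium: Calcium-containing HEPES buffer, pH 7.2. Probe or stimulus: labelled myosin peptide probe, 5 nM. Compound dosing: one concentration per compound. Timing: polarization read 5 min after assay mix addition, stable 5–60 min. Benchmarks: DMSO as neutral control, TFP as positive control.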
PKA-R2B activ – activates the human PKA-R2B holoenzyme complex; 340,000 compounds, 0.079% hits; P22694+P31323; activation, % at 11.4 µM; PKA-R2B holoenzyme dissociation, Cy5-IP20 fluorescence polarization; R2B truncated from residue 108, S112A mutant; 0% DMSO only, 100% 113 µM cGMP;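 active = activation above a cutoff set at the mean over all compounds plus 3 SD, cut at about 18% in these data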;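 note: higher means more holoenzyme dissociation and a rise in polarization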
SIRT5 inh – inhibitors of human sirtuin-5 desuccinylase; 330,000 compounds, 1.1% hits; inhibition, % at 15 µM; Purified SirT5, succinyl-peptide AMC, trypsin-coupled fluorescence; Q9NXA8; in the data active = inhibition above about 15%
Target sequence (Q9NXA8 whole entry, looked up): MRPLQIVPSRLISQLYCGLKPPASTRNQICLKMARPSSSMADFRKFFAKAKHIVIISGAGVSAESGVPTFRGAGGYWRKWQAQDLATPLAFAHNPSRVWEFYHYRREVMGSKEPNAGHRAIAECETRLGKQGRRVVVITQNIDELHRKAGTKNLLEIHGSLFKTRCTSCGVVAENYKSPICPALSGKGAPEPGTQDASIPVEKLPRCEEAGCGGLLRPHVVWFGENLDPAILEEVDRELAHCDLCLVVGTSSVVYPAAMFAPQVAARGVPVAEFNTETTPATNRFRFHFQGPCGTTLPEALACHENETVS
PKA-R1A activ – activators of PKA-R1A complex; activation, % at 11.4 µM; 340,000 compounds, 0.083% hits; P00514+P68181; PKA-R1A dissociation, Cy5-IP20 fluorescence polarization; scaled: DMSO 0%, 113 µM cGMP 100%;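 active = percent activation above the mean of all tested compounds plus 3 SD, cut at about 19% in these data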;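 note: higher means more PKAc released from R1A so a rise in polarization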
An asterisk follows results filed as active; ? = inconclusive; . = no result given; ! = a repeat was not active. An excerpt weighted towards active compounds, which were near 1.5% of everything screened.

SMILES	CRFR2-BP antag	S100A4 inh HTS	PKA-R2B activ	SIRT5 inh	PKA-R1A activ
CSc1nc(N)nc2c1ncn2CC(=O)NCC(c1ccccc1)c1ccccc1	-1.3	-7.2	5.1	-1.1	-1.1
O=C(NC1CCCCC1)C(c1ccccn1)N(C(=O)c1csnn1)C1CCCCC1 (stereo not drawn)	10.1	19.3	0.1	15.4*	-2.2
Cc1ccc(S(=O)(=O)Nc2ccc3c(c2)C(=O)N([C@@H](C)CO)C[C@H](C)[C@@H](CN(C)Cc2ccc(C(F)(F)F)cc2)OCCCC[C@@H](C)O3)cc1	.	-5.7	.	16.9*	.
CC1(C)C(/C=C/C=C/C=C/C=C2\N(CCCCS(=O)(=O)O)c3ccc4ccccc4c3C2(C)C)=[N+](CCCCS(=O)(=O)[O-])c2ccc3ccccc3c21	68.6*	.	-2.1	.	-7.5
COC(=O)N(C)C[C@H]1OCc2ccccc2-c2c(n(C)c3ccccc23)C(=O)N([C@@H](C)CO)C[C@@H]1C	.	13.3	.	18.3*	.
CCCN1CCC(NC(=O)Nc2ccc([N+](=O)[O-])cc2)CC1	-9.8	3.3	2.6	16.6*	-3.6
Cc1c2ccccc2cc[n+]1CCCS(=O)(=O)[O-]	-23.5	.	0.3	.	-1.9
C[C@H](CO)N1C[C@H](C)[C@H](CN(C)C(=O)c2cc(-c3ccccc3)on2)OCc2cnnn2CCCC1=O	-8.0	1.7	0.8	17.9*!	-4.4
C[C@@H]1CN([C@@H](C)CO)C(=O)CCCn2nncc2CO[C@H]1CN(C)S(=O)(=O)c1ccc2c(c1)OCCCO2	-16.9	-5.1	-9.0	20.5*!	-6.5
CCN(C[C@H]1[C@H](c2ccccc2)[C@@H](CO)N1C(C)=O)C(=O)c1cccc(F)c1	.	-27.3	.	.	.
Cc1cc(C(=O)Nc2cccc3c2O[C@H](CN(C)CC2CC2)[C@@H](C)CN([C@@H](C)CO)C3=O)n(C)n1	.	-1.7	.	-3.5	.
Cc1noc(C)c1S(=O)(=O)Nc1ccc2c(c1)C(=O)N([C@H](C)CO)C[C@H](C)[C@@H](CN(C)Cc1ccc(C(F)(F)F)cc1)OCCCC[C@@H](C)O2	.	-5.7	.	12.8	.
CCCNC(=O)N[C@@H]1C=C[C@@H](CC(=O)N2CCN(C)CC2)O[C@H]1CO	.	1.6	.	0.8	.
COc1ccc(Sc2nc(-c3ccccc3)ncc2C(=O)O)cc1	6.3	-19.1	0.5	-1.4	6.5
O=C(NN1C(=O)NC2(CCCCC2)C1=O)c1ccc(Cl)c(Cl)c1	-16.6	-1.5	-8.3	16.9*	-2.5
C[C@H](CO)N1C[C@H](C)[C@H](CN(C)Cc2ccncc2)Oc2ccc(NC(=O)CCN3CCOCC3)cc2C1=O	.	-6.7	.	24.7*	.
CCCN1C[C@H](C)[C@H](OC)CN(C)C(=O)c2ccc(NC(=O)c3cnccn3)cc2OC[C@H]1C	.	8.5	.	13.7	.
COc1ccc(S(=O)(=O)Nc2ccc3c(c2)C(=O)N([C@H](C)CO)C[C@H](C)[C@@H](CN(C)Cc2ccc4c(c2)OCO4)O3)cc1	.	1.9	.	-3.0	.
Nc1nc(F)nc2c1ncn2[C@@H]1O[C@H](CO)[C@@H](O)[C@H]1O	18.8	-1.8	-4.4	-0.8	-15.8
C[C@H](CO)N1C[C@H](C)[C@H](CN(C)C(=O)Cc2ccccc2)Oc2ncc(C3=CCCCC3)cc2C1=O	.	-1.7	.	21.1*	.
O=S(=O)(c1ccc(F)cc1)N1CCCCN2[C@H](CO)[C@H](c3ccc(C#CC4CCCC4)cc3)[C@H]2C1	.	21.7	.	22.1*	.
Cc1ccc(-n2nc(C)c(Sc3ccccc3[N+](=O)[O-])c2N)cc1	51.9*	6.3	-8.1	-0.1	-13.4
CCCCN1C(=O)C(O)=C(C(C)=O)C1c1ccccc1[N+](=O)[O-] (stereo not drawn)	-5.0	-6.1	4.9	24.0*	5.2
COc1ccc(NC(=O)Nc2cccc3c2O[C@H](CN(C)Cc2ccc(Oc4ccccc4)cc2)[C@@H](C)CN([C@H](C)CO)C3=O)cc1	.	-4.0	.	?	.
COc1ccc(CN(C)C[C@H]2Oc3ccc(NS(=O)(=O)c4ccccc4)cc3CC(=O)N([C@H](C)CO)C[C@H]2C)cc1	.	-7.7	.	1.9	.
SMILES	CRFR2-BP antag	S100A4 inh HTS	PKA-R2B activ	SIRT5 inh	PKA-R1A activ
CC(C)Nc1ccc(C(CC(N)=O)NC(=O)c2ccc(Br)cc2)cc1[N+](=O)[O-] (stereo not drawn)	1.8	0.1	-3.9	.	0.1
COc1ccc(NC(=O)CC2C(=O)N(Cc3cccs3)C(=S)N2C(C)C)cc1 (stereo not drawn)	-6.3	-7.7	-0.4	31.2*	-2.0
COc1cc(/C=C2\SC(=S)N(C(C(=O)O)c3ccccc3)C2=O)cc(OC)c1OC (stereo not drawn)	-0.1	-0.9	-2.2	15.9*	-13.7
CCOCCCNC(=O)c1ccc2c(c1)N=C(CC)c1cc(Br)ccc1S2	7.8	-2.1	-8.8	16.9*	-1.4
CC(=O)N1[C@@H]2c3ccc(-c4ccccc4)c(=O)n3C[C@H]1[C@H](CO)[C@H]2C(=O)NCCCN1CCOCC1	.	3.6	.	-30.5	.
Cc1noc(C)c1NC(=O)N(C)C[C@H]1Oc2c(NC(=O)c3cnccn3)cccc2C(=O)N([C@H](C)CO)C[C@H]1C	.	-6.4	.	1.3	.
Cc1cc(C)n(CC(=O)NNC(=O)COc2ccc(Cl)cc2Cl)n1	7.3	-13.2	-4.0	15.3*	-9.6
COc1cccc(NC(=O)c2cccc(C(=O)Nc3cccc(OC)c3)c2)c1	-8.1	0.4	-0.8	-1.8	-9.2
C[C@H]1CN([C@@H](C)CO)S(=O)(=O)c2ccc(/C=C/c3ccccc3)cc2O[C@@H]1CN(C)Cc1ccc(C(=O)O)cc1	.	11.6	.	25.3*	.
COCC#Cc1cnc2c(c1)C(=O)N([C@H](C)CO)C[C@@H](C)[C@@H](CN(C)C(=O)CCN1CCCCC1)O2	.	-6.1	.	-2.5	.
C[C@H](CO)N1C[C@H](C)[C@H](CN(C)S(=O)(=O)c2cn(C)cn2)Oc2cc(C3=CCCCC3)ccc2S1(=O)=O	.	-5.9	.	-2.6	.
CC(C)(C)C(=O)CNCC(=O)C(C)(C)C	-4.0	-2.2	7.5	24.6*	-5.4
COc1ccccc1-n1cnnc1SCC(=O)NCc1cccs1	82.5*	.	-2.2	.	-12.1
Cc1ccc(S(=O)(=O)N(C)C[C@@H]2Oc3ncc(C#Cc4ccc(C(F)(F)F)cc4)cc3C(=O)N([C@H](C)CO)C[C@@H]2C)cc1	.	3.7	.	24.8*	.
Nc1cnccc1C(=O)O	-19.4	79.7*	2.1	2.2	12.1
CCCC#Cc1ccc2c(c1)[C@@H]1[C@@H](CCN1S(=O)(=O)c1ccccc1C)[C@@H](CO)N2	.	-5.7	.	17.8*	.
NC(=O)CN1CCN(C(=O)NC2CCCCC2)CC1	-8.1	5.7	8.2	.	-4.5
CCCCCN(C(=O)CCC(=O)OCC(=O)c1c(C)cc(C)cc1C)c1c(N)n(CCCC)c(=O)[nH]c1=O	52.4*	-0.9	2.5	5.6	-9.5
C[C@@H]1CN([C@@H](C)CO)C(=O)c2cccc(NC(=O)NC3CCCCC3)c2O[C@H]1CN(C)C(=O)Nc1ccc(F)cc1	.	6.6	.	-0.1	.
COc1ccc(C(C)=O)cc1CSc1nnc(Nc2ccccc2C)s1	-16.6	.	-11.9	.	-3.9
